Source: PubChem
PGC1a acetyl inh: PGC1a acetylation modulation, inhibitor mode | U2OS PGC1a acetylation, AlphaScreen anti-acetyl-lysine; with virally co-expressed GCN5 acetyltransferase | actives 0.17% (n = 350,000) | inhibition, % at 15.6 µM;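 active = every replicate shows inhibition of at least 40%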
SIRT5 inh: blocks human SIRT5 desuccinylation of peptide | Q9NXA8 | Purified SirT5, succinyl-peptide AMC, trypsin-coupled fluorescence | inhibition, % at 15 µM | actives 1.1% (n = 330,000) | AID 652115; in the data active = inhibition above about 15%
Target sequence (Q9NXA8 whole entry, looked up): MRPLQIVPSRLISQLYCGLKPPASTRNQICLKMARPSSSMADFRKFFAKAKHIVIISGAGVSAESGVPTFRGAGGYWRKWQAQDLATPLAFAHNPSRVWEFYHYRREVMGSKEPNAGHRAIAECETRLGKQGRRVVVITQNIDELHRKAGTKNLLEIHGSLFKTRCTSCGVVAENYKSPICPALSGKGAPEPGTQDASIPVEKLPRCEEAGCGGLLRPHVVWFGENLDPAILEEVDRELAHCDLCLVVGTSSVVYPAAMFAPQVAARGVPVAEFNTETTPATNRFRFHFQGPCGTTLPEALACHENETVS
C2C12 statin: suppression of simvastatin myotoxicity. C2C12 myotubes + simvastatin, ATP luminescence, 48 h; scaled: DMSO 0, geranylgeraniol control 100. actives 0.78% (n = 330,000). rescue of ATP level, % at 7.49 µM;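 active = mean ATP rescue above about 67%, or every replicate alone reaching that limit, limit read from the data, passing the limit was not always enough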;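 also: myotubes were challenged with 10 µM simvastatin during compound exposure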
S100A4 inh HTS: S100A4-myosin IIA interaction inhibition; P26447; S100A4/TAMRA-MyoIIA peptide fluorescence polarization; inhibition, % at 10.7 µM; actives 0.14% (n = 360,000);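 active = mean inhibition of at least 70% across replicates, with every replicate also reaching that level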
Target sequence (P26447 whole entry, looked up): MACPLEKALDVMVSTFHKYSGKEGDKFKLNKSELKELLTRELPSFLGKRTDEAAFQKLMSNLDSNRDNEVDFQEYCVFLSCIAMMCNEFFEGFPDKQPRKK
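Test system: S100A4 monomer protein; Medium: HEPES pH 7.2 with CaCl2, KCl, NaCl, DTT, Triton; Probe or stimulus: TAMRA-labelled myosin IIA heavy-chain peptide probe, 5 nM; Doses: one dose per compound; Times: polarization read 5 min after assay mix addition, stable 5–60 min; Benchmarks: neutral control DMSO, positive control TFP.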
Cneo AK release: Cryptococcus neoformans lysis via adenylate kinase release. C. neoformans lysis, adenylate kinase release luminescence, 4 h; normalised: neutral wells 0, clomiphene wells 100. lysis activity, % at 15 µM. actives 0.2% (n = 360,000). AID 651654;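 active = mean lysis activity across replicates of at least 80%, whatever share of replicates individually reach that level; inactive = mean lysis activity below 80%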
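Assay system: log-phase C. neoformans yeast / Quantity: yeast cell density of 5 × 10^6 cells/mL / Medium: fresh YPD growth medium / Compound: single dose / Timing: static 4 h at 37 °C with compound, 1 h detection / Measured by: adenylate kinase release luminescence / Read-out: lysis from increased AK signal / Benchmarks: Clomiphene as positive lysis control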
rRNA inh HTS: inhibitors of bacterial rRNA selective over humanized ribosomes; actives 1.6% (n = 350,000); E. coli WT GFP vs humanized-ribosome RFP mutants, fluorescence, 24 h; active compounds read low; DMSO median 0, no signal -100; GFP signal change (wild-type ribosome), % (test concentration not listed);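 active = significant combined selectivity score with lowered wild-type GFP, culture density cut under 30%, mutant RFP and density less affected; inactive = any of these conditions unmet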
Numbers stand for hits; n = inactive; x = no result given. Sampled rows, rich in hits. Any-hit rate of the full collection: about 3%.

SMILES	PGC1a acetyl inh	SIRT5 inh	C2C12 statin	S100A4 inh HTS	Cneo AK release	rRNA inh HTS
CC(C)CC#Cc1ccc2c(c1)O[C@@H](CN(C)S(=O)(=O)c1cccc(F)c1)[C@@H](C)CN([C@H](C)CO)S2(=O)=O	n	20	n	n	n	n
COc1ccc(-c2nn(-c3ccccc3)cc2/C=C/C(=O)N2CCOCC2)cc1OC	n	n	n	n	x	-24
Nc1cc(N2CCOCC2)c(Cl)cc1[N+](=O)[O-]	x	n	x	n	x	-20.6
O=C(NCc1ccccc1)C1CC(=O)N(C2CCCCC2)C1 (centres undefined)	n	n	n	n	n	n
CCNC(=S)SCCOc1ccccc1C	x	n	x	n	n	-34
Cc1[nH]c2ccccc2c1/C=N/NC(=S)NC(C)C	n	n	x	n	x	-47
Cc1ccc(S(=O)(=O)N[C@@H]2CC[C@@H](CC(=O)NCCCN(C)C)O[C@H]2CO)cc1	n	n	n	n	n	n
Cc1ccccc1S(=O)(=O)N1[C@@H](C#N)[C@@H](c2ccc(-c3ccc(F)cc3)cc2)[C@@H]1CO	n	n	n	n	n	n
COc1cc(OC)cc(-c2nc3nc(C)c(CCC(=O)O)c(C)n3n2)c1	n	x	116.6	x	n	x
CCCC#Cc1cnc2c(c1)C(=O)N([C@@H](C)CO)C[C@H](C)[C@@H](CN(C)C(=O)Cc1ccncc1)O2	n	n	n	n	n	n
CC(=O)N(C)C[C@H]1Oc2c(NS(C)(=O)=O)cccc2C(=O)N(C)C[C@@H]1C	x	x	x	x	x	n
COCC#Cc1ccc2c(c1)O[C@@H](CN(C)Cc1ccccc1)[C@@H](C)CN([C@@H](C)CO)S2(=O)=O	n	n	n	n	n	n
CCOC(=O)/C(C#N)=C1/C(=O)N(Cc2ccccc2)c2ccccc21	73	21	n	n	x	n
CCCNC(=O)[C@@H]1[C@@H](CO)[C@@H]2Cn3c(cccc3=O)[C@@H]2N1C(=O)C1CCC1	x	n	n	106	n	n
COC(=O)C(CC#Cc1ccc2c(c1)[C@]1(C(=O)N2)[C@H](C(=O)NC[C@H](O)c2ccccc2)[C@H]2C(=O)O[C@H](c3ccccc3)[C@H](c3ccccc3)N2[C@@H]1c1ccccc1OCCO)C(=O)OC	x	19.4	x	n	n	x
O=C(NC[C@H]1[C@H](c2ccccc2)[C@H](CO)N1C(=O)Cc1cccnc1)C1CCC1	n	x	n	x	81	n
C[C@H](CO)N1C[C@H](C)[C@H](CN(C)Cc2ccccc2)Oc2ccc(NC(=O)Cc3cn(C)c4ccccc34)cc2CC1=O	x	n	n	n	n	n
CC(C)CC#Cc1ccc([C@H]2[C@@H](CO)N3C(=O)CN(C(=O)NC4CCCC4)C[C@@H]23)cc1	x	n	x	n	x	n
O=C(COC(=O)Cn1nnc(-c2ccccc2)n1)Nc1ccccc1Br	n	n	99.7	n	n	n
Cn1cc(Br)c(C(=O)Nc2c(F)c(F)c(F)c(F)c2F)n1	n	20.8	x	n	n	x
COc1ccc(S(=O)(=O)Nc2ccc3c(c2)C(=O)N([C@H](C)CO)C[C@H](C)[C@@H](CN(C)S(=O)(=O)c2cccs2)OCCCC[C@@H](C)O3)cc1	n	n	n	n	n	n
COC(=O)CC#C[C@H](C)[C@@H](NS(=O)(=O)c1ccc(C)cc1)C1CCCCC1	x	x	x	n	x	n
COC(=O)N(C)C[C@@H]1OCc2ccccc2-c2c(n(C)c3ccccc23)C(=O)N([C@@H](C)CO)C[C@@H]1C	n	n	n	n	n	n
O=C(/C=C/c1ccccc1)NC(=S)NNC(=O)Cc1cccs1	n	x	104	x	n	x
CC(=O)N(c1ccccc1)c1c(F)c(F)c(F)c(F)c1F	n	x	n	x	n	x
SMILES	PGC1a acetyl inh	SIRT5 inh	C2C12 statin	S100A4 inh HTS	Cneo AK release	rRNA inh HTS
CSc1ccccc1C(=O)N1CCCCC1	n	20.0	x	n	x	n
O=C(C[C@H]1CC[C@@H]2[C@H](COC[C@H](O)CN2Cc2nccs2)O1)NCc1ccc(Oc2ccccc2)cc1	n	n	n	n	n	n
Cc1ccc(NCC(=O)N/N=C/c2cccc(Br)c2)cc1	n	15.6	n	n	n	-23.2
Cn1c(SCc2cccc(F)c2)nnc1-c1ccncc1	n	15	n	n	n	n
O=C(Nc1cccc(F)c1)N1CCCCN2[C@H](CO)[C@@H](c3ccc(C#Cc4ccccc4)cc3)[C@H]2C1	n	n	x	n	n	n
Cc1cc(C)c2nc(NNC(=O)c3cc(=O)c4ccccc4o3)sc2c1	n	x	n	n	n	-26.6
O=C(O)c1ccc(NS(=O)(=O)c2ccc3c(c2)C2C=CCC2C(c2ccccc2F)N3)cc1 (centres undefined)	n	51.3	x	n	x	n
COc1ccc2c3c(n(C)c2c1)[C@@H](CO)N(C(=O)c1ccc(F)cc1)CC31CCN(C(C)=O)CC1	n	x	x	n	x	n
COc1ccc2c3c([nH]c2c1)[C@H](CO)N(C(=O)Nc1ccc(F)cc1)CC31CCN(S(=O)(=O)c2cccc(C)c2)CC1	x	n	x	n	x	n
COc1cccc(C(=O)CSc2nnc(CNS(=O)(=O)c3ccc(C)cc3)n2C)c1	89	x	x	x	x	x
O=C(CN1CCCCCC1)Nc1nc2ccccc2s1	n	n	n	n	n	n
C[C@H]1CN([C@@H](C)CO)S(=O)(=O)c2ccc(C#CC3CCCC3)cc2O[C@@H]1CN(C)S(C)(=O)=O	n	n	n	n	n	n
O=C(CSCc1ccccc1)Nc1ccc2c(c1)OCO2	n	x	n	x	n	x
Cc1cc(C)n(CCC(=O)N/N=C/c2ccc(Br)c([N+](=O)[O-])c2)n1	x	n	n	n	n	-15.3
C[C@@H]1CN([C@@H](C)CO)C(=O)c2cc(NC(=O)Nc3cccc4ccccc34)ccc2O[C@@H](C)CCCCO[C@H]1CN(C)CC1CC1	n	x	x	x	n	n
CN(C)/C=C1\N=C(c2ccccc2)OC1=O	n	n	n	n	n	n
Cc1cc(=O)[nH]c(NN=Cc2cc(Br)ccc2O)n1	50	n	n	n	n	n
COc1ccc(S(=O)(=O)Nc2ccc3c(c2)C(=O)N([C@@H](C)CO)C[C@@H](C)[C@H](CN(C)S(=O)(=O)c2c(C)noc2C)OCCCC[C@@H](C)O3)cc1	n	n	x	n	n	n
